Data taken from ChEMBL document CHEMBL5385870, “Amide containing NBTI antibacterials with reduced hERG inhibition, retained antimicrobial activity against gram-positive bacteria and in vivo efficacy” (Eur J Med Chem, 2023).
Values after ≈ are worked out from the molar mass of the structure shown.

Key:
Klebsiella pneumoniae = assay: Antimicrobial activity against Klebsiella pneumoniae assessed as reduction in bacterial growth incubated for 20 hrs by broth microdilution analysis; assay type: functional
Acinetobacter baumannii = assay: Antimicrobial activity against Acinetobacter baumannii assessed as reduction in bacterial growth incubated for 20 hrs by broth microdilution analysis; assay type: functional
Escherichia coli [1] = assay: Antimicrobial activity against Escherichia coli D22 assessed as reduction in bacterial growth incubated for 20 hrs by broth microdilution analysis; assay type: functional
Escherichia coli [2] = assay: Antimicrobial activity against Escherichia coli N43 assessed as reduction in bacterial growth incubated for 20 hrs by broth microdilution analysis; assay type: functional
Escherichia coli [3] = assay: Antimicrobial activity against Escherichia coli ATCC 25922 assessed as reduction in bacterial growth incubated for 20 hrs by broth microdilution analysis; assay type: functional
Staphylococcus aureus [4] = assay: Antimicrobial activity against Staphylococcus aureus ATCC 29213 assessed as reduction in bacterial growth incubated for 20 hrs by broth microdilution analysis; assay type: functional
Summary of the method: (§1)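 MIC was determined by broth microdilution per CLSI/EUCAST. Inoculum was 10^5 CFU/mL in cation-adjusted Mueller-Hinton broth with TES, with compounds in DMSO, incubated 20 h at 35 °C. MIC was read visually as the lowest concentration without turbidity. Tetracycline was the plate control.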

Escherichia coli [5] = assay: Antimicrobial activity against multidrug-resistant Escherichia coli assessed as reduction in bacterial growth incubated for 20 hrs by broth microdilution analysis; assay type: functional; summary of the method: as §1
Staphylococcus aureus [6] = assay: Antimicrobial activity against cefoxitin/ciprofloxacin/clindamycin/erythromycin/tetracycline/thiamulin/trimethoprim-resistant Staphylococcus aureus assessed as reduction in bacterial growth incubated for 20 hrs by broth microdilution analysis; assay type: functional; summary of the method: as §1
Enterococcus faecalis = assay: Antimicrobial activity against Enterococcus faecalis DRK 057 assessed as reduction in bacterial growth incubated for 20 hrs by broth microdilution analysis; assay type: functional
Staphylococcus aureus [7] = assay: Antimicrobial activity against cefoxitin/gentamicin/kanamycin/rifampicin/streptomycin/sulfamethoxazole/tetracycline-resistant Staphylococcus aureus assessed as reduction in bacterial growth incubated for 20 hrs by broth microdilution analysis; assay type: functional; summary of the method: as §1
[8] = Antimicrobial activity against Salmonella alachua RDK 030c assessed as reduction in bacterial growth incubated for 20 hrs by broth microdilution analysis; assay type: functional
hERG [9] = assay: Selectivity index, ratio of IC50 for inhibition of hERG fluorescence polarization assay to MIC for antimicrobial activity against Staphylococcus aureus ATCC 29213 assessed as reduction in bacterial growth; assay type: toxicity; settings: human; read-out: Selectivity Index
[10] = Inhibition of Escherichia coli DNA topoisomerase 4 relaxation activity measured for 30 mins
Summary of the method: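 TopoIV relaxation plate assay: 1.5 U enzyme with 0.75 µg supercoiled pNO1 plasmid, inhibitor in 10% DMSO/0.008% Tween-20, 37 °C 30 min; E. coli buffer 40 mM HEPES-KOH pH 7.6 with 1 mM ATP, S. aureus buffer 50 mM Tris pH 7.5 with 1.5 mM ATP. Triplex capture, Diamond dye fluorescence 495/537 nm.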

Topoisomerase IV = Topoisomerase IV (Staphylococcus aureus, UniProt P0C1S7+P0C1U9); assay: Inhibition of Staphylococcus aureus DNA topoisomerase 4 relaxation activity measured for 30 mins; assay type: protein-complex assay
Summary of the method: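 TopoIV relaxation plate assay: 1.5 U enzyme with 0.75 µg supercoiled pNO1 plasmid, inhibitor in 10% DMSO/0.008% Tween-20, 37 °C 30 min; E. coli buffer 40 mM HEPES-KOH pH 7.6 with 1 mM ATP, S. aureus buffer 50 mM Tris pH 7.5 with 1.5 mM ATP.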

[11] = target: Voltage-gated inwardly rectifying potassium channel KCNH2 (Homo sapiens, UniProt Q12809); assay: Inhibition of hERG fluorescence polarization assay; assay type: toxicity
Voltage-gated inwardly rectifying potassium channel KCNH2, sequence (Q12809 whole entry): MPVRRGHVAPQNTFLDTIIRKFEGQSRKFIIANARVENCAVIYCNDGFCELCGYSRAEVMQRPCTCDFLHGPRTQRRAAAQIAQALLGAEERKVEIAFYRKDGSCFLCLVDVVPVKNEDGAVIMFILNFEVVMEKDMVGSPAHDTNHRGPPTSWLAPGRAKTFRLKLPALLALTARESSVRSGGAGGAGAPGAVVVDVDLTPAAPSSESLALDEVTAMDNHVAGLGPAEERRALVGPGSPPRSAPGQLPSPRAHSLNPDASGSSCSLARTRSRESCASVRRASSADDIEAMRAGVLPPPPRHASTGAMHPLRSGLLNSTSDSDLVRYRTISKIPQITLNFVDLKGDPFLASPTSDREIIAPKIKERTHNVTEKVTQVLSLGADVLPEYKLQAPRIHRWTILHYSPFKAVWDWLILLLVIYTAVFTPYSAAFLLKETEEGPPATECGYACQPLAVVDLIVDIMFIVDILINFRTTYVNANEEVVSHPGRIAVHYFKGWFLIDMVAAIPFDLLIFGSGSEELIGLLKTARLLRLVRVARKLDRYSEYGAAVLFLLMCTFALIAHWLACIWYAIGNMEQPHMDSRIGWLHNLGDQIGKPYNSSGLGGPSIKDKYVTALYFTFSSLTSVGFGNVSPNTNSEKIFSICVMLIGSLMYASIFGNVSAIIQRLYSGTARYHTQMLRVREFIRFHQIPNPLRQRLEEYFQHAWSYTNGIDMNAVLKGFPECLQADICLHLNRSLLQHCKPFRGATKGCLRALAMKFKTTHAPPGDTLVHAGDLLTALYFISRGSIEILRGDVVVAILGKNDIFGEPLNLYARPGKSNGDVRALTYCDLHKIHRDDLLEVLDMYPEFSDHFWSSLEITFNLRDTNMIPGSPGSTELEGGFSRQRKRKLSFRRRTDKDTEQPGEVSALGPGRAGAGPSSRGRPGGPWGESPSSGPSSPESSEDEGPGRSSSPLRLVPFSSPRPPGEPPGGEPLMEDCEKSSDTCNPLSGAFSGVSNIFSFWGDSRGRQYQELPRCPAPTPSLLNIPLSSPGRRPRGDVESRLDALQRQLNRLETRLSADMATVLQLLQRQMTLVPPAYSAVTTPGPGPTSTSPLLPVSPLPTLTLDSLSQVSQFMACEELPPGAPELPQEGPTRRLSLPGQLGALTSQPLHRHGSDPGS

DNA gyrase [12] = target: DNA gyrase (Escherichia coli, UniProt P0AES4+P0AES6); assay: Inhibition of Escherichia coli DNA gyrase supercoiling incubated for 30 mins in presence of ATP; assay type: protein-complex assay
Summary of the method: (§2)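 Gyrase supercoiling plate assay (triplex capture on streptavidin plates with immobilized biotinylated oligonucleotide): 1.5 U enzyme, 0.75 µg relaxed pNO1 plasmid, inhibitor in 10% DMSO/0.008% Tween-20, 37 °C 30 min, 30 µl. Buffer for E. coli: 35 mM Tris pH 7.5, 1 mM ATP; S. aureus: 40 mM HEPES-KOH pH 7.6, 2 mM ATP, 500 mM K-glutamate. Diamond dye fluorescence (ex 495/em 537 nm). Pre-screen 100 and 1 µM; IC50 from seven concentrations by four-parameter fit, mean of two runs.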

hERG [13] = assay: Selectivity index, ratio of IC50 for inhibition of hERG fluorescence polarization assay to MIC for antimicrobial activity against multidrug-resisitant Staphylococcus aureus assessed as reduction in bacterial growth; assay type: toxicity; settings: human; read-out: Selectivity Index
Pseudomonas aeruginosa = assay: Antimicrobial activity against Pseudomonas aeruginosa RDK 184 assessed as reduction in bacterial growth incubated for 20 hrs by broth microdilution analysis; assay type: functional
HepG2 [14] = assay: Cytotoxicity against human HepG2 cells assessed as inhibition of cell growth at 50 uM incubated for 72 hrs by […]; assay type: functional; set-up: scale not given: the % may be the effect or the level left
Summary of the method: (§3)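 HepG2 in DMEM with 10% FBS, 2 mM glutamine, penicillin/streptomycin, 37 °C, 5% CO₂; seeded 8,000 cells/well, attached overnight, then treated 1.25–100 µM or vehicle for 72 h. Metabolic activity by CellTiter 96 Aqueous One (MTS) absorbance 492 nm.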

Staphylococcus aureus [15] = assay: Antimicrobial activity against multidrug-resistant Staphylococcus aureus assessed as reduction in bacterial growth incubated for 20 hrs by broth microdilution analysis; assay type: functional; summary of the method: as §1
[16] = target: DNA topoisomerase 2-alpha (Homo sapiens) (UniProt P11388); assay: Inhibition of human DNA topoisomerase 2-alpha assessed as residual activity at 100 uM incubated for 30 mins relative to control
DNA topoisomerase 2-alpha (Homo sapiens), sequence (P11388 whole entry): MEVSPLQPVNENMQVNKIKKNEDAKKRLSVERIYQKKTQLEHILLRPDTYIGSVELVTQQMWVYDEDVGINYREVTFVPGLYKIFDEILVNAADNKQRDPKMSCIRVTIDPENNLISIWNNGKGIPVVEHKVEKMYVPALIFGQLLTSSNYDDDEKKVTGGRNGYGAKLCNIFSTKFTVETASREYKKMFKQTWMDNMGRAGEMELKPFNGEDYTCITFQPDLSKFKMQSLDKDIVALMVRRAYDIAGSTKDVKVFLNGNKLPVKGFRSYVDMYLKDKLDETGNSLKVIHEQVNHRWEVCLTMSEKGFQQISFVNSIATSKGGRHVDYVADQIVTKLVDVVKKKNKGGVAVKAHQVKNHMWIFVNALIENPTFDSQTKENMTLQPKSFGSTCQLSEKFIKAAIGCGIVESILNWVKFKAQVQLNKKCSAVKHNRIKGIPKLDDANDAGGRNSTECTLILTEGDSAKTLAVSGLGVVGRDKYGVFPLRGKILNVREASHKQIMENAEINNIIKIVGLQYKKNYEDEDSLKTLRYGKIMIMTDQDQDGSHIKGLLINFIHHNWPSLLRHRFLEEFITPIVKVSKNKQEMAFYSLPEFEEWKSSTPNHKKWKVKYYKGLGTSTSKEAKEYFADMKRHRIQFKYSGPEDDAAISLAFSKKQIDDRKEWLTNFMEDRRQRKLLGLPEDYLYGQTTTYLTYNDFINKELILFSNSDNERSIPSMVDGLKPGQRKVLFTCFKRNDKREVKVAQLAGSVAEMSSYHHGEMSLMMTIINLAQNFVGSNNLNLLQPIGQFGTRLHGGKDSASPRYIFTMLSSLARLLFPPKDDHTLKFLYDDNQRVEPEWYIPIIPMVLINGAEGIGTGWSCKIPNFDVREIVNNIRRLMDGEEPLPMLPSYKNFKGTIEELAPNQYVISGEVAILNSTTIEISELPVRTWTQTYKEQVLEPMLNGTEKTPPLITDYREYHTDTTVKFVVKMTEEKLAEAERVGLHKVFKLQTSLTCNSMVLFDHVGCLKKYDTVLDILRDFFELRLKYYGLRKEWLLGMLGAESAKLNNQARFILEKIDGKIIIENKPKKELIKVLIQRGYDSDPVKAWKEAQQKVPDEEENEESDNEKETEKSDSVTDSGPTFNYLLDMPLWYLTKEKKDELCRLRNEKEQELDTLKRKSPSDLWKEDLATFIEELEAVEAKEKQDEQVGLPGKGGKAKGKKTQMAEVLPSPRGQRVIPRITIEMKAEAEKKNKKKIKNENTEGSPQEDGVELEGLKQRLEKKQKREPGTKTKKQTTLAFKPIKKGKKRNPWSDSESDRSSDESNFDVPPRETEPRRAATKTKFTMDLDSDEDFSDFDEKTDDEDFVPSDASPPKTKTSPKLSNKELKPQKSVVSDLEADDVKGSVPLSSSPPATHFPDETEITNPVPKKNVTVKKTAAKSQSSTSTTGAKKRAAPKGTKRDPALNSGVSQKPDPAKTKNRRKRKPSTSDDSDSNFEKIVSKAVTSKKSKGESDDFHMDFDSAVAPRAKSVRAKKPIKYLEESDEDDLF

DNA gyrase [17] = target: DNA gyrase (Staphylococcus aureus, UniProt P0A0K8+P20831); assay: Inhibition of Staphylococcus aureus DNA gyrase supercoiling incubated for 30 mins in presence of ATP; assay type: protein-complex assay; summary of the method: as §2
DNA gyrase (Staphylococcus aureus, UniProt P0A0K8+P20831), sequence (P0A0K8 whole entry): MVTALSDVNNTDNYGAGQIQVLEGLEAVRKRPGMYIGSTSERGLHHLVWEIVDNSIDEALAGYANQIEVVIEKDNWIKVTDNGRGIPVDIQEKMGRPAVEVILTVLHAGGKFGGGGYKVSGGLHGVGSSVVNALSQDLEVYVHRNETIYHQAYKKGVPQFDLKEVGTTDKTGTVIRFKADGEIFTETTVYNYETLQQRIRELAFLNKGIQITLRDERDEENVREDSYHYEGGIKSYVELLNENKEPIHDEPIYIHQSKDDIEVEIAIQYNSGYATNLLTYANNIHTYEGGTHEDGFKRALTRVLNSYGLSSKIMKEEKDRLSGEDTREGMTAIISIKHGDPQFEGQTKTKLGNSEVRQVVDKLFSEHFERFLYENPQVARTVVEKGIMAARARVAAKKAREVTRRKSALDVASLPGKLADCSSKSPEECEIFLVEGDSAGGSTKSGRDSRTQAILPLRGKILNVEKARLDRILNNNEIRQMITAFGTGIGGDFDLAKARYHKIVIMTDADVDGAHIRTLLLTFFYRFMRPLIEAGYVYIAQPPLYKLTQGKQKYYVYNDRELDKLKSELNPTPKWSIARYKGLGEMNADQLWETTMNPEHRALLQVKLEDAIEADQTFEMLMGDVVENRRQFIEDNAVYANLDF
DNA gyrase (Staphylococcus aureus, UniProt P0A0K8+P20831), sequence (P20831 whole entry): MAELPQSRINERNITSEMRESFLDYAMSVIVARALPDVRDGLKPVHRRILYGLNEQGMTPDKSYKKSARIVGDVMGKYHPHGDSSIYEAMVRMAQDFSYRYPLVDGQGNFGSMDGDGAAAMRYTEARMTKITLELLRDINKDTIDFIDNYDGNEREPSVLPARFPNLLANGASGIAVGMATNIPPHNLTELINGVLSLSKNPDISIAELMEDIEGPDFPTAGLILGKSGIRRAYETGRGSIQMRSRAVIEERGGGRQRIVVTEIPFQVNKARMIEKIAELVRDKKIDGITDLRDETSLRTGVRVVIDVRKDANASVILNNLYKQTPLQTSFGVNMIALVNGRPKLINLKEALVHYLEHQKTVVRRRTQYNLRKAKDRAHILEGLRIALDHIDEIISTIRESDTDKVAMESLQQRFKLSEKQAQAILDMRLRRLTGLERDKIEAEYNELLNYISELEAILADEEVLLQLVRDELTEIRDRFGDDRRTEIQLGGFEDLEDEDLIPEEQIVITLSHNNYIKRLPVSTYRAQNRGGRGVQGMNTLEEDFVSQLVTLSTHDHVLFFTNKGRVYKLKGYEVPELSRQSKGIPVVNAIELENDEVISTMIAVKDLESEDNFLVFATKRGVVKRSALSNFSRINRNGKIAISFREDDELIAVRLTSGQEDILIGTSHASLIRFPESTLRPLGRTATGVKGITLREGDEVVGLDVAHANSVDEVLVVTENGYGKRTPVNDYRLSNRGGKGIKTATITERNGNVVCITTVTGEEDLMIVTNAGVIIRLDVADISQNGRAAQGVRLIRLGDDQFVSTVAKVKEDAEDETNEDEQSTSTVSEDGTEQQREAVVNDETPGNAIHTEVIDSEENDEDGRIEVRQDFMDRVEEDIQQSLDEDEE

[18] = Acute toxicity in zebrafish embryos assessed as lethal concentration compound administered from 6 hrs post fertilization and measured after 120 hrs post fertilization; set-up: species or system Danio rerio; settings: in vivo
Summary of the method: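 Wild-type AB zebrafish embryos in E3 medium at 28 °C were exposed by immersion from 6 hpf to 0.39–25 µg/mL (top dose 12.5 µg/mL for one compound), with DMSO at most 0.25%. Controls were 0.25% DMSO and 25 µg/mL doxorubicin. Embryos were inspected daily for death and toxicity signs through 120 hpf. Runs were in triplicate, with 24 embryos per concentration.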

HepG2 [19] = assay: Cytotoxicity against human HepG2 cells assessed as inhibition of cell growth incubated for 72 hrs by […]; assay type: functional, cell-based; settings: HepG2, 72 h; summary of the method: as §3

Compound | MIC (Klebsiella pneumoniae) | MIC (Acinetobacter baumannii) | MIC (Escherichia coli [1]) | MIC (Escherichia coli [2]) | MIC (Escherichia coli [3]) | MIC (Staphylococcus aureus [4]) | MIC (Escherichia coli [5]) | MIC (Staphylococcus aureus [6]) | MIC (Enterococcus faecalis) [µM] | MIC (Staphylococcus aureus [7]) [µM] | MIC [8] [µM] | selectivity ratio (hERG [9]) | IC50 [10] [nM] | IC50 (Topoisomerase IV) [nM] | IC50 [11] [nM] | IC50 (DNA gyrase [12]) [nM] | selectivity ratio (hERG [13]) | MIC (Pseudomonas aeruginosa) [µM] | MIC (Staphylococcus aureus [15]) [µM] | Activity [16] [%] | further results
CN(C)[C@@H]1C(O)=C(C(N)=O)C(=O)[C@@]2(O)C(O)=C3C(=O)c4c(O)cccc4[C@@](C)(O)[C@H]3C[C@@H]12 [TETRACYCLINE] | > 4 µg/mL | > 4 µg/mL | 1 µg/mL | 0.25 µg/mL | 1 µg/mL | 0.25 µg/mL | > 4 µg/mL | > 4 µg/mL | – | – | – | – | – | – | – | – | – | – | – | – | –
COc1ccc2nccc(CCN3CCC(NC(=O)c4cc(F)c(Cl)c(F)c4)CC3)c2n1 | > 278 µM | 4.34 µM | 0.542 µM | 0.135 µM | 69.4 µM | 0.137 µM | > 278 µM | 0.271 µM | 2.17 (≈ 1 µg/mL) | 0.137 (≈ 0.0631 µg/mL) | > 278 | 1.3 | 41 | 177 | 178 | 236 | 0.656 | > 278 | 0.271 (≈ 0.125 µg/mL) | 101 | Activity (HepG2 [14]): 84%; IC50 (DNA gyrase [17]): 220 nM
COc1ccc2nccc(OC[C@H]3CC[C@H](NC(=O)c4cc(F)c(Cl)c(F)c4)CC3)c2n1 | > 277 µM | > 277 µM | 277 µM | 277 µM | 277 µM | 277 µM | > 277 µM | 277 µM | > 277 | 277 (≈ 128 µg/mL) | > 277 | ≥ 0.108 | > 100000 | > 100000 | > 30000 | > 100000 | ≥ 0.108 | > 277 | > 277 | 100 | Activity (HepG2 [14]): 96%; IC50 (DNA gyrase [17]): > 100000 nM
COc1ccc2nccc(OC[C@H]3CC[C@H](NC(=O)c4ccc(I)c(F)c4)CC3)c2n1 | > 239 µM | > 239 µM | 239 µM | 239 µM | 239 µM | 239 µM | > 239 µM | 239 µM | > 239 | > 239 | > 239 | ≥ 0.125 | > 100000 | > 100000 | > 30000 | > 100000 | ≥ 0.125 | > 239 | > 239 | 99.1 | Activity (HepG2 [14]): 96%; IC50 (DNA gyrase [17]): > 100000 nM
COc1ccc2nccc(CCN3CCC(NC(=O)c4ccc(I)c(F)c4)CC3)c2n1 | > 240 µM | 240 µM | 0.468 µM | 0.234 µM | 240 µM | 0.058 µM | > 240 µM | 0.234 µM | 0.468 (≈ 0.25 µg/mL) | 0.058 (≈ 0.031 µg/mL) | > 240 | 1.65 | 43 | 261 | 96 | 277 | 0.41 | > 240 | 0.234 (≈ 0.125 µg/mL) | 102 | Activity (HepG2 [14]): 89%; IC50 (DNA gyrase [17]): 114 nM
COc1ccc2nccc(CCN3CCC(NC(=O)c4cc(F)c(Br)c(F)c4)CC3)c2n1 | > 253 µM | 3.96 µM | 0.247 µM | 0.061 µM | 63.3 µM | 0.061 µM | 253 µM | 0.247 µM | 0.495 (≈ 0.25 µg/mL) | 0.061 (≈ 0.0308 µg/mL) | > 253 | 1.99 | 40 | 84 | 122 | 114 | 0.493 | > 253 | 0.125 (≈ 0.0632 µg/mL) | 102 | LC50 at 114 h [18]: > 25 µg/mL; Activity (HepG2 [14]): 61%; IC50 (DNA gyrase [17]): 108 nM
COc1ccc2nccc(OC[C@@H]3CC[C@@H](NC(=O)c4cc(F)c(Cl)c(F)c4)CO3)c2n1 | > 276 µM | 276 µM | 276 µM | 0.134 µM | 276 µM | 0.136 µM | > 276 µM | 0.136 µM | 8.62 (≈ 4 µg/mL) | 0.136 (≈ 0.0631 µg/mL) | > 276 | ≥ 224 | 73 | 579 | > 30000 | 677 | ≥ 224 | > 276 | 0.269 (≈ 0.125 µg/mL) | 101 | IC50 (DNA gyrase [17]): 445 nM; IC50 (HepG2 [19]): 9060 nM
COc1ccc2nccc(OC[C@H]3CC[C@H](NC(=O)c4cc(F)c(Br)c(F)c4)CC3)c2n1 | > 64.8 µM | > 64.8 µM | 64.8 µM | 64.8 µM | 64.8 µM | 253 µM | > 64.8 µM | 64.8 µM | > 64.8 | > 64.8 | > 64.8 | ≥ 0.119 | > 100000 | > 100000 | > 30000 | > 100000 | ≥ 0.119 | > 64.8 | > 64.8 | 101 | Activity (HepG2 [14]): 90%; IC50 (DNA gyrase [17]): > 100000 nM
COc1ccc2nccc(OC[C@@H]3CC[C@@H](NC(=O)c4ccc(I)c(F)c4)CO3)c2n1 | > 238 µM | > 238 µM | 238 µM | 0.117 µM | 238 µM | 0.058 µM | > 238 µM | 0.058 µM | > 238 | 0.058 (≈ 0.0312 µg/mL) | > 238 | ≥ 520 | 92 | 783 | > 30000 | 358 | ≥ 520 | > 238 | 238 (≈ 128 µg/mL) | 102 | IC50 (DNA gyrase [17]): 271 nM; IC50 (HepG2 [19]): 11200 nM
